# Experimental data published in ChEMBL document CHEMBL1157638, “Fluorescent epigenetic small molecule induces expression of the tumor suppressor ras-association domain family 1A and inhibits human prostate xenograft” (J Med Chem, 2010).
# Legend:
# Assay type in all cases: functional
# DU-145 [1] = experiment: Growth inhibition of human DU145 cells assessed as cell growth at 10 nM relative to untreated control; settings: read-out: Activity
# In short: (§1)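 Run externally at the National Cancer Institute as a 59-cell-line panel screen, with concentrations up to 100 μM. Growth was scored relative to control, where negative growth or total cell kill was possible. Data are in the Supporting Information.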
# MDA-MB-435 = experiment: Growth inhibition of human MDA-MB-435 cells assessed as cell growth at 1 nM relative to untreated control; settings: read-out: Activity
# IGROV-1 [2] = experiment: Growth inhibition of human IGROV1 cells assessed as cell growth at 10 nM relative to untreated control; settings: read-out: Activity
# COLO 205 = experiment: Growth inhibition of human COLO205 cells assessed as cell growth at 1 uM relative to untreated control; settings: read-out: Activity
# HT-29 [3] = experiment: Growth inhibition of human HT-29 cells assessed as cell growth at 1 nM relative to untreated control; settings: read-out: Activity
# NCI-H23 [4] = experiment: Growth inhibition of human NCI-H23 cells
# SF-539 = experiment: Growth inhibition of human SF539 cells assessed as cell growth at 1 nM relative to untreated control; settings: read-out: Activity
# HCC 2998 = experiment: Growth inhibition of human HCC2998 cells assessed as cell growth at 10 uM relative to untreated control; settings: read-out: Activity; in short: as §1
# U-251 = experiment: Growth inhibition of human U251 cells
# OVCAR-8 = experiment: Growth inhibition of human OVCAR8 cells assessed as cell growth at 1 nM relative to untreated control; settings: read-out: Activity
# NCI-H460 = experiment: Growth inhibition of human NCI-H460 cells assessed as cell growth at 1 uM relative to untreated control; settings: read-out: Activity
# PC-3 [5] = experiment: Antitumor activity against human PC3 cells xenografted in athymic BALB/c mouse assessed as reduction in tumor volume at 10 mg/kg, ip dosed every other day for 28 days relative to untreated control; parameters: scale not given: the % may be the effect or the level left; settings: route intraperitoneal
# In short: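 Male athymic Balb/c nude mice (18-22 g) got 3 × 10⁶ PC-3 cells subcutaneously in the right axillary region. After one week they were randomized into two groups of four. Dosing was 10 mg/kg ip or vehicle once every other day for 28 days. Vehicle was DMSO stock diluted in 1:1 PEG 400/PBS. Tumour volume was measured by caliper as length × width × height/2. Data are mean ± SEM (n = 4).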
# K562 = experiment: Growth inhibition of human K562 cells assessed as cell growth at 100 nM relative to untreated control; settings: read-out: Activity
# HT-29 [6] = experiment: Growth inhibition of human HT-29 cells assessed as cell growth at 10 nM relative to untreated control; settings: read-out: Activity
# SK-MEL-2 = experiment: Growth inhibition of human SK-MEL-2 cells assessed as cell growth at 1 uM relative to untreated control; settings: read-out: Activity
# BT-549 [7] = experiment: Growth inhibition of human BT549 cells assessed as cell growth at 10 uM relative to untreated control; settings: read-out: Activity
# LOX IMVI = experiment: Growth inhibition of human LOXIMVI cells assessed as cell growth at 1 uM relative to untreated control; settings: read-out: Activity
# SK-OV-3 = experiment: Growth inhibition of human SKOV3 cells assessed as cell growth at 10 nM relative to untreated control; settings: read-out: Activity
# BT-549 [8] = experiment: Growth inhibition of human BT549 cells assessed as cell growth at 10 nM relative to untreated control; settings: read-out: Activity
# HT-29 [9] = experiment: Growth inhibition of human HT-29 cells assessed as cell growth at 1 uM relative to untreated control; settings: read-out: Activity
# HCT-15 = experiment: Growth inhibition of human HCT15 cells assessed as cell growth at 10 nM relative to untreated control; settings: read-out: Activity; in short: as §1
# CAKI-1 = experiment: Growth inhibition of human Caki1 cells assessed as cell growth at 1 uM relative to untreated control; settings: read-out: Activity; in short: as §1
# IGROV-1 [10] = experiment: Growth inhibition of human IGROV1 cells
# HOP-92 = experiment: Growth inhibition of human HOP92 cells assessed as cell growth at 10 uM relative to untreated control; settings: read-out: Activity; in short: as §1
# DU-145 [11] = experiment: Growth inhibition of human DU145 cells assessed as cell growth at 10 uM relative to untreated control; settings: read-out: Activity; in short: as §1
# NCI/ADR-RES [12] = experiment: Growth inhibition of human NCI/ADR-RES cells assessed as cell growth at 1 nM relative to untreated control; settings: read-out: Activity
# A549 = experiment: Growth inhibition of human A549 cells assessed as cell growth at 100 nM relative to untreated control; settings: read-out: Activity
# MDA-MB-231 [13] = experiment: Growth inhibition of human MDA-MB-231 cells assessed as cell growth at 10 uM relative to untreated control; settings: read-out: Activity
# HL-60(TB) = experiment: Growth inhibition of human HL-60(TB) cells assessed as cell growth at 1 nM relative to untreated control; settings: read-out: Activity
# NCI/ADR-RES [14] = experiment: Growth inhibition of human NCI/ADR-RES cells assessed as cell growth at 1 uM relative to untreated control; settings: read-out: Activity
# SF-268 = experiment: Growth inhibition of human SF268 cells assessed as cell growth at 10 nM relative to untreated control; settings: read-out: Activity
# MDA-MB-231 [15] = experiment: Growth inhibition of human MDA-MB-231 cells assessed as cell growth at 100 nM relative to untreated control; settings: read-out: Activity
# SR = experiment: Growth inhibition of human SR cells
# NCI-H23 [16] = experiment: Growth inhibition of human NCI-H23 cells assessed as cell growth at 100 nM relative to untreated control; settings: read-out: Activity
# PC-3 [17] = experiment: Growth inhibition of human PC3 cells assessed as cell growth at 100 nM relative to untreated control; settings: read-out: Activity
# NCI-H226 = experiment: Growth inhibition of human NCI-H226 cells assessed as cell growth at 10 uM relative to untreated control; settings: read-out: Activity
# OVCAR-4 = experiment: Growth inhibition of human OVCAR4 cells assessed as cell growth at 100 nM relative to untreated control; settings: read-out: Activity
# SK-MEL-5 = experiment: Growth inhibition of human SK-MEL-5 cells assessed as cell growth at 10 nM relative to untreated control; settings: read-out: Activity
# SN12C [18] = experiment: Growth inhibition of human SN12C cells assessed as cell growth at 1 uM relative to untreated control; settings: read-out: Activity
# T47D = experiment: Growth inhibition of human T47D cells assessed as cell growth at 10 uM relative to untreated control; settings: read-out: Activity
# SN12C [19] = experiment: Growth inhibition of human SN12C cells assessed as cell growth at 10 nM relative to untreated control; settings: read-out: Activity
# MCF7 = experiment: Growth inhibition of human MCF7 cells assessed as cell growth at 100 nM relative to untreated control; settings: read-out: Activity
# IGROV-1 [20] = experiment: Growth inhibition of human IGROV1 cells assessed as cell growth at 10 uM relative to untreated control; settings: read-out: Activity
# BT-549 [21] = experiment: Growth inhibition of human BT549 cells assessed as cell growth at 1 nM relative to untreated control; settings: read-out: Activity
# NCI-H322M = experiment: Growth inhibition of human NCI-H322M cells
# [22] = read-out: LC50 (the source's name)
smiles,measurement,setting,value
COc1ccc2c(c1)[nH]c1c(C)c(OS(=O)(=O)c3cccc4c(N(C)C)cccc34)ccc12,growth at 0.01 µM,DU-145 [1],107%
same,growth at 0.001 µM,MDA-MB-435,100%
same,growth at 0.01 µM,IGROV-1 [2],110%
same,growth at 1 µM,COLO 205,23%
same,growth at 0.001 µM,HT-29 [3],98%
same,GI50,NCI-H23 [4],4.08 µM
same,TGI,NCI-H23 [4],> 100 µM
same,CC50,NCI-H23 [4]; [22],> 100 µM
same,growth at 0.001 µM,SF-539,104%
same,growth at 10 µM,HCC 2998,-5%
same,GI50,U-251,4.28 µM
same,TGI,U-251,> 100 µM
same,CC50,U-251; [22],> 100 µM
same,growth at 0.001 µM,OVCAR-8,107%
same,growth at 1 µM,NCI-H460,9%
same,Activity,PC-3 [5],40%
same,growth at 0.1 µM,K562,91%
same,growth at 0.01 µM,HT-29 [6],106%
same,growth at 1 µM,SK-MEL-2,50%
same,growth at 10 µM,BT-549 [7],13%
same,growth at 1 µM,LOX IMVI,31%
same,growth at 0.01 µM,SK-OV-3,95%
same,growth at 0.01 µM,BT-549 [8],90%
same,growth at 1 µM,HT-29 [9],13%
same,growth at 0.01 µM,HCT-15,92%
same,growth at 1 µM,CAKI-1,69%
same,GI50,IGROV-1 [10],27.6 µM
same,TGI,IGROV-1 [10],> 100 µM
same,CC50,IGROV-1 [10]; [22],> 100 µM
same,growth at 10 µM,HOP-92,-1%
same,growth at 10 µM,DU-145 [11],2%
same,growth at 0.001 µM,NCI/ADR-RES [12],107%
same,growth at 0.1 µM,A549,95%
same,growth at 10 µM,MDA-MB-231 [13],40%
same,growth at 0.001 µM,HL-60(TB),88%
same,growth at 1 µM,NCI/ADR-RES [14],28%
same,growth at 0.01 µM,SF-268,111%
same,growth at 0.1 µM,MDA-MB-231 [15],85%
same,GI50,SR,3.51 µM
same,TGI,SR,> 100 µM
same,CC50,SR; [22],> 100 µM
same,growth at 0.1 µM,NCI-H23 [16],81%
same,growth at 0.1 µM,PC-3 [17],96%
same,growth at 10 µM,NCI-H226,39%
same,growth at 0.1 µM,OVCAR-4,87%
same,growth at 0.01 µM,SK-MEL-5,86%
same,growth at 1 µM,SN12C [18],51%
same,growth at 10 µM,T47D,2%
same,growth at 0.01 µM,SN12C [19],92%
same,growth at 0.1 µM,MCF7,81%
same,growth at 10 µM,IGROV-1 [20],39%
same,growth at 0.001 µM,BT-549 [21],100%
same,GI50,NCI-H322M,12.8 µM
same,TGI,NCI-H322M,> 100 µM
same,CC50,NCI-H322M; [22],> 100 µM
